According to PubChem BioAssay AID624338 (The Scripps Research Institute Molecular Screening Center, 2012):
The source made the active and inactive calls.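 Rule for the calls: active = inhibition of a cysteine-free insulin-degrading enzyme mutant that persists after dilution, so judged irreversible; inactive = inhibition weakens or vanishes on dilution, so reversible.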

What follows are compounds tested against Insulin-degrading enzyme (Homo sapiens) (UniProt P14735) (assay: dilution reversibility, CF mutant IDE inhibitors – biochemical, cysteine-free mutant, FRET1 substrate, round 2, mechanism study for IDE inhibitor project, late-stage follow-up (AID 624338)). Details: recombinant CF-IDE, FRET1 substrate fluorescence, reversibility by dilution.
Sequence of Insulin-degrading enzyme (Homo sapiens) (P14735 whole entry, looked up): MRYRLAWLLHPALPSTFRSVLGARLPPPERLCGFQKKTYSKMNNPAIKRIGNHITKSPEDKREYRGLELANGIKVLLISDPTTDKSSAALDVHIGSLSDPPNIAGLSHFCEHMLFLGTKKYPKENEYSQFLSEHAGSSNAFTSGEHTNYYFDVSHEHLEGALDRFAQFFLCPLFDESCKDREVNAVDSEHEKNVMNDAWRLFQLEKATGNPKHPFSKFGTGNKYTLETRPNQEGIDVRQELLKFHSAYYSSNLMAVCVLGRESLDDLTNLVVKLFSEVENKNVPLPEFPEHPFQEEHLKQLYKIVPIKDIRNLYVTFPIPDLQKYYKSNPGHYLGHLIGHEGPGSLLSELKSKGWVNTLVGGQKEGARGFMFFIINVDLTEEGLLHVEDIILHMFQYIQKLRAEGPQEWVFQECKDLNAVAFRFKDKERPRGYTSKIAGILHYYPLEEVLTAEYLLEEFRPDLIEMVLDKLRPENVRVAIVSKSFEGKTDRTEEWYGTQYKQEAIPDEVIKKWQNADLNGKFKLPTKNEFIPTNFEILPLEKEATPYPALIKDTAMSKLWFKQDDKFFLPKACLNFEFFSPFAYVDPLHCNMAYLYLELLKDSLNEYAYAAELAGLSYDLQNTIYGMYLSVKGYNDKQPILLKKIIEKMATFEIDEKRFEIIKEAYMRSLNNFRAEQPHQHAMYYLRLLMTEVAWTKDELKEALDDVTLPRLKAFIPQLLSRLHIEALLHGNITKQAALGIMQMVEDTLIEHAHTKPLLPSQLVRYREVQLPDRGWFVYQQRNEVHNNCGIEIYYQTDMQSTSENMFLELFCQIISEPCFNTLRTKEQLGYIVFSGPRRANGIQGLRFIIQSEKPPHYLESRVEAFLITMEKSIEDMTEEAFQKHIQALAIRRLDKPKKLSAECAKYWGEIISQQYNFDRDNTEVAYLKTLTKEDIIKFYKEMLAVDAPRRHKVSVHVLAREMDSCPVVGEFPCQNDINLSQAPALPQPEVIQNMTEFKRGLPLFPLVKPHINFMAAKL
How it was run: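 Test system: cysteine-free insulin-degrading enzyme (CF-IDE). Amount: 1 nM enzyme. Repeats: each concentration in triplicate. Controls: DMSO-only wells as 100%, enzyme-free wells as 0%. Also added: FRET1 peptide substrate at 1 µM. Incubation: room temperature reaction. Medium: pH 7.4 buffer. Compound dosing: 10-point semilog dilution series, nominal top dose 100 µM.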

outcome, inactive:
COc1ccc(C(=O)N2CCN(C(=O)C(c3ccccc3)c3ccccc3)CC2)cc1OC
COc1ccc(OCC(=O)N2CCN(C(=O)c3ccc(OC)c(OC)c3)CC2)cc1
c1coc(Cn2c(SCc3nc4ccccc4[nH]3)nnc2-c2cnccn2)c1
O=C(c1ccc(Oc2ccccc2)cc1)N1CCN(C(=O)C2COc3ccccc3O2)CC1 (stereo not given)
c1ccc(-c2nnc(SCc3nc4ccccc4[nH]3)n2Cc2ccco2)nc1
CCOc1ccc(C(=O)N2CCN(C(=O)C3COc4ccccc4O3)CC2)cc1 (stereo not given)
O=C(c1ccc2nc(C(F)(F)F)[nH]c2c1)N1CCN(C(=O)C2COc3ccccc3O2)CC1 (stereo not given)
O=C(c1ccc(OCC2CCCO2)cc1)N1CCN(C(=O)C2COc3ccccc3O2)CC1 (stereo not given)
Cc1nc(COc2ccc(C(=O)N3CCN(C(=O)C4COc5ccccc5O4)CC3)cc2)cs1 (stereo not given)
CC(=O)Nc1ccccc1C(=O)N1CCN(C(=O)C2COc3ccccc3O2)CC1 (stereo not given)
COc1ccc(C(=O)N2CCN(C(=O)COc3ccccc3)CC2)cc1OC
Cc1ccc(-c2nnc(SCc3nc4ccccc4[nH]3)n2Cc2ccco2)cc1
c1ccc(-c2nnc(SCc3nc4ccccc4[nH]3)n2Cc2ccco2)cc1
COc1ccc(C(=O)N2CCN(C(=O)COc3ccc(C)cc3)CC2)cc1OC
c1coc(Cn2c(SCc3nc4ccccc4[nH]3)nnc2-c2ccco2)c1
COc1ccc(C(=O)N2CCN(C(=O)COc3ccc(Cl)cc3)CC2)cc1OC
Clc1ccc(COCc2nnc(SCc3nc4ccccc4[nH]3)n2Cc2ccco2)cc1
c1coc(Cn2c(SCc3nc4ccccc4[nH]3)nnc2-c2cccs2)c1
COc1cc(C(=O)N2CCN(C(=O)C3COc4ccccc4O3)CC2)cc(Cl)c1OC (stereo not given)
Cc1ccc(COCc2nnc(SCc3nc4ccccc4[nH]3)n2Cc2ccco2)cc1
COc1cccc(C(=O)N2CCN(C(=O)C3COc4ccccc4O3)CC2)c1 (stereo not given)
COc1ccc(C(=O)N2CCN(C(=O)C3COc4ccccc4O3)CC2)cc1 (stereo not given)
COc1ccc(C(=O)N2CCN(C(=O)C3CC(=O)N(c4ccccc4)C3)CC2)cc1OC (stereo not given)
COc1ccc(C(=O)N2CCN(C(=O)CCc3c[nH]c4ccccc34)CC2)cc1OC
O=C(c1ccc(Oc2ccc(F)cc2)cc1)N1CCN(C(=O)C2COc3ccccc3O2)CC1 (stereo not given)
